Reference: ChEMBL document CHEMBL4680153, “New Spisulosine Derivative promotes robust autophagic response to cancer cells” (Eur J Med Chem, 2020)
Activity calls are given as the source filed them. The rule behind the calls is not given here.

What was measured:
DLD-1 [1] = experiment: Induction of apoptosis in human DLD-1 cells assessed as viable cells at 7.5 uM incubated for 18 hrs by Annexin V-FITC and propidium iodide staining based flow cytometry analysis (reference value: 85.2 %); format: functional; conditions: read-out: Activity
DLD-1 [2] = experiment: Induction of autophagy in human DLD-1 cells assessed as mitochondrial damage at 5 uM measured upto 6 hrs by TEM analysis; format: functional, cell-based; conditions: time hrs <=6
Summary of the method: (§1)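 DLD-1 cells were treated at 5 μM for 6 h, fixed in 2.5% glutaraldehyde in phosphate buffer (pH 7.4) and post-fixed in 1% OsO4. Samples were dehydrated through ethanol and embedded in Spurr resin, and ultrathin sections were stained with uranyl acetate and lead citrate. Sections were viewed by TEM at 80 kV, with at least 200 cells per set across 4 grids.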

SW-620 = experiment: Antiproliferative activity against human SW-620 cells assessed as reduction in cell growth incubated for 48 hrs by SRB assay; format: functional, cell-based; conditions: SW-620, 48 h
Summary of the method: (§2)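 Colon cancer lines and CCD-18Co normal colon fibroblasts, early passage, plated at 40% confluency and incubated overnight. They were then treated with varying concentrations for 48 h. The SRB read-out was absorbance at 510 nm, and IC50 was taken as the half-maximal proliferation-inhibitory concentration.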

DLD-1 [3] = experiment: Induction of autophagy in human DLD-1 cells assessed as increase in Beclin expression at 10 uM measured upto 6 hrs by Western blot analysis; format: functional, cell-based; conditions: time hrs <=6
Summary of the method: (§3)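 DLD-1 cells were treated with 10 μM compound or vehicle for the indicated times. Equal protein from NP-40 lysates was run on 15% SDS-PAGE and transferred to PVDF. Immunoblots for Beclin-1, Atg3, Atg5 and Atg7 were developed by chemiluminescence.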

DLD-1 [4] = experiment: Antiproliferative activity against human DLD-1 cells assessed as reduction in cell growth at 10 uM incubated for 48 hrs by SRB assay relative to control; format: functional
Summary of the method: (§4)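 Early-passage cells plated at 40% confluency and left overnight, then exposed to 10 μM compound for 48 h. Growth was measured by sulforhodamine B staining, with absorbance at 510 nm. Percent growth inhibition was calculated against untreated cells.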

DLD-1 [5] = experiment: Antiproliferative activity against human DLD-1 cells assessed as reduction in cell growth incubated for 48 hrs by SRB assay; format: functional, cell-based; conditions: DLD-1, 48 h; summary of the method: as §2
DLD-1 [6] = experiment: Induction of autophagy in human DLD-1 cells assessed as reduction in cell viability at 7.5 uM incubated for 24 hrs by crystal violet staining based phase contrast microscopic analysis; format: functional
DLD-1 [7] = experiment: Induction of autophagy in human DLD-1 cells assessed as vacuole formation at 7.5 uM incubated for 20 hrs by MDC staining based confocal microscopy; format: functional, cell-based
Summary of the method: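 DLD-1 cells were incubated with drug for 20 h and then labeled with monodansylcadaverine in PBS for 20 min at 37°C in the dark. After washing, cells were imaged at once by confocal microscopy (excitation 390 nm, emission 460 nm).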

DLD-1 [8] = experiment: Induction of apoptosis in human DLD-1 cells assessed as early apoptotic cells at 7.5 uM incubated for 18 hrs by Annexin V-FITC and propidium iodide staining based flow cytometry analysis (reference value: 4.95 %); format: functional
CCD-18Co = experiment: Antiproliferative activity against human CCD-18Co cells assessed as reduction in cell growth incubated for 48 hrs by SRB assay; format: cell-based; summary of the method: as §2
DLD-1 [9] = experiment: Induction of autophagy in human DLD-1 cells assessed as nuclear damage at 5 uM measured upto 6 hrs by TEM analysis; format: functional, cell-based; conditions: time hrs <=6; summary of the method: as §1
DLD-1 [10] = experiment: Induction of apoptosis in human DLD-1 cells assessed as late apoptotic cells at 7.5 uM incubated for 18 hrs by Annexin V-FITC and propidium iodide staining based flow cytometry analysis (reference value: 5.7 %); format: functional
HT-29 [11] = experiment: Antiproliferative activity against human HT-29 cells assessed as reduction in cell growth at 10 uM incubated for 48 hrs by SRB assay relative to control; format: functional; summary of the method: as §4
DLD-1 [12] = experiment: Induction of autophagy in human DLD-1 cells assessed as increase in LC3B-I to LC3B-II conversion at 7.5 uM incubated for 18 hrs by Western blot analysis; format: functional, cell-based
Summary of the method: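 Vehicle or 7.5 μM compound was applied to DLD-1 cells for 18 h. Cells were lysed in NP-40 with inhibitors and equal protein was resolved on 15% SDS-PAGE and blotted to PVDF. Blots were probed for LC3A/B, with GAPDH as reference, and detected by ECL.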

NCI-H358 = experiment: Antiproliferative activity against human NCI-H358 cells assessed as reduction in cell growth at 10 uM incubated for 48 hrs by SRB assay relative to control; format: functional; summary of the method: as §4
DLD-1 [13] = experiment: Induction of apoptosis in human DLD-1 cells assessed as necrotic cells at 7.5 uM incubated for 18 hrs by Annexin V-FITC and propidium iodide staining based flow cytometry analysis (reference value: 4.1 %); format: functional
DLD-1 [14] = experiment: Induction of autophagy in human DLD-1 cells assessed as vacuole formation at 7.5 uM incubated for 24 hrs in presence of Bafilomycin-A1 by phase contrast microscopic analysis; format: functional, cell-based
Summary of the method: (§5)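 DLD-1 cells received vehicle, 7.5 μM compound alone, or compound plus 100 nM bafilomycin A1 pretreatment for 24 h. Cells were then examined by phase-contrast microscopy.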

DLD-1 [15] = experiment: Induction of autophagy in human DLD-1 cells assessed as reduction in cell viability at 7.5 uM incubated for 24 hrs in presence of Bafilomycin-A1 by crystal violet staining based phase contrast microscopic analysis; format: functional
LoVo = experiment: Antiproliferative activity against human LoVo cells assessed as reduction in cell growth incubated for 48 hrs by SRB assay; format: functional, cell-based; summary of the method: as §2
HT-29 [16] = experiment: Antiproliferative activity against human HT-29 cells assessed as reduction in cell growth incubated for 48 hrs by SRB assay; format: functional, cell-based; conditions: HT-29, 48 h; summary of the method: as §2
DLD-1 [17] = experiment: Induction of autophagy in human DLD-1 cells assessed as increase in Atg3 expression at 10 uM measured upto 6 hrs by Western blot analysis; format: functional, cell-based; conditions: time hrs <=6; summary of the method: as §3
DLD-1 [18] = experiment: Induction of autophagy in human DLD-1 cells assessed as increase in Atg5 expression at 10 uM measured upto 6 hrs by Western blot analysis; format: functional, cell-based; conditions: time hrs <=6; summary of the method: as §3
DLD-1 [19] = experiment: Induction of apoptosis in human DLD-1 cells assessed as increase in PARP cleavage at 5 to 7.5 uM by Western blot analysis; format: functional, cell-based; conditions: dose 5-7.5 µM
Summary of the method: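 DLD-1 cells were treated at 7.5 μM for 18 h and lysed in NP-40 buffer containing protease and phosphatase inhibitors. Protein was quantified by BCA, and equal amounts were run on 15% SDS-PAGE and transferred to PVDF. Cleaved PARP was probed and detected by enhanced chemiluminescence.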

DLD-1 [20] = experiment: Induction of autophagy in human DLD-1 cells assessed as vacuole formation at 5 uM measured upto 6 hrs by TEM analysis; format: functional, cell-based; conditions: time hrs <=6; summary of the method: as §1
MCF7 = experiment: Antiproliferative activity against human MCF7 cells assessed as reduction in cell growth at 10 uM incubated for 48 hrs by SRB assay relative to control; format: functional; summary of the method: as §4
DLD-1 [21] = experiment: Induction of autophagy in human DLD-1 cells assessed as increase in Atg7 expression at 10 uM measured upto 6 hrs by Western blot analysis; format: functional, cell-based; conditions: time hrs <=6; summary of the method: as §3
COLO 205 = experiment: Antiproliferative activity against human COLO 205 cells assessed as reduction in cell growth incubated for 48 hrs by SRB assay; format: functional, cell-based; conditions: COLO 205, 48 h; summary of the method: as §2
A549 = experiment: Antiproliferative activity against human A549 cells assessed as reduction in cell growth at 10 uM incubated for 48 hrs by SRB assay relative to control; format: functional; summary of the method: as §4
SW48 = experiment: Antiproliferative activity against human SW48 cells assessed as reduction in cell growth incubated for 48 hrs by SRB assay; format: functional, cell-based; conditions: SW48, 48 h; summary of the method: as §2
DLD-1 [22] = experiment: Induction of vacuole formation in human DLD-1 cells assessed as increase in cellular granularity at 7.5 uM incubated for 18 hrs by FACS analysis; format: functional, cell-based
Summary of the method: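 DLD-1 cells were given vehicle or 7.5 μM compound for 18 h. Cell size (forward scatter) and granularity (side scatter) were then read by flow cytometry.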

DLD-1 [23] = experiment: Induction of autophagy in human DLD-1 cells assessed as vacuole formation at 7.5 uM incubated for 24 hrs by phase contrast microscopic analysis; format: functional, cell-based; summary of the method: as §5
DLD-1 [24] = experiment: Induction of autophagy in human DLD-1 cells assessed as increase in LC-3 punta formation at 1 to 5 uM incubated for 6 hrs by based confocal microscopy; format: functional, cell-based; conditions: dose 1-5 µM
Summary of the method: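 DLD-1 cells were grown overnight on coverslips and treated with vehicle or compound for 6 h. They were fixed in 4% paraformaldehyde, permeabilized with 0.1% Triton X-100 and blocked in 2% BSA. Primary antibody was applied overnight at 4°C, then fluorescent secondary for 2 h with a DAPI counterstain. LC3 puncta were imaged by confocal microscopy with a 63× oil objective.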

MDA-MB-231 = experiment: Antiproliferative activity against human MDA-MB-231 cells assessed as reduction in cell growth at 10 uM incubated for 48 hrs by SRB assay relative to control; format: functional; summary of the method: as §4

IC50 (SW-620): 1.86 µM
IC50 (DLD-1 [5]): 4.46 µM
IC50 (LoVo): 3.33 µM
IC50 (HT-29 [16]): 4.15 µM
IC50 (COLO 205): 2.03 µM
IC50 (SW48): 3.14 µM
SMILES: CCCCCCCCCCCCCC[C@H](O)[C@@H](N)Cc1ccc(OC)cc1
viability at 7.5 µM (DLD-1 [1]): 93.6%
Activity (DLD-1 [2]): inactive
Activity (DLD-1 [3]): Active
inhibition at 10 µM (DLD-1 [4]): 97.3%
Activity (DLD-1 [6]): Active
Activity (DLD-1 [7]): Active
Activity (DLD-1 [8]): 0.46%
IC50 (CCD-18Co): > 10 µM
Activity (DLD-1 [9]): inactive
Activity (DLD-1 [10]): 0.8%
inhibition at 10 µM (HT-29 [11]): 97.7%
Activity (DLD-1 [12]): Active
inhibition at 10 µM (NCI-H358): 90.4%
Activity (DLD-1 [13]): 5%
Activity (DLD-1 [14]): inactive
Activity (DLD-1 [15]): inactive
Activity (DLD-1 [17]): Active
Activity (DLD-1 [18]): Active
Activity (DLD-1 [19]): inactive
Activity (DLD-1 [20]): Active
inhibition at 10 µM (MCF7): 89.3%
Activity (DLD-1 [21]): Active
inhibition at 10 µM (A549): 94.8%
Activity (DLD-1 [22]): Active
Activity (DLD-1 [23]): Active
Activity (DLD-1 [24]): Active
inhibition at 10 µM (MDA-MB-231): 96.8%
